Results taken from ChEMBL document CHEMBL5042537, “Synthesis and Characterization of 5-(2-Fluoro-4-[11C]methoxyphenyl)-2,2-dimethyl-3,4-dihydro-2H-pyrano[2,3-b]pyridine-7-carboxamide as a PET Imaging Ligand for Metabotropic Glutamate Receptor 2” (J Med Chem, 2022).
Blank lines part the entries; values can stand above or below the compound they belong to. Calls of active or inactive are those of the source. The rule behind the calls is not given here.

Tests used:
[1] = Permeability of the compound in Sprague-Dawley rat brain striatum at 1 to 30 mins by CT scan; type: ADME, tissue-based; conditions: time 1-30 min
How it was run: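 Male Sprague–Dawley rats under isoflurane anaesthesia were injected iv via tail vein with the [11C] tracer (63.0–87.3 MBq). Dynamic PET ran for 60 min, reconstructed by MLEM, with a CT scan for attenuation correction. Striatal SUV time-activity curves were derived, and images were summed over 1–30 min.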

[2] = Drug uptake in Sprague-Dawley rat brain striatum mGlr2 rich region assessed as decrease in drug accumulation pretreated with 4-(4-fluorophenyl)-5-((1-methyl-1H-pyrazol-3-yl)methoxy)picolinamide at 0.5 mg/kg, iv for 1 min before administration of tracer injection by CT scan; type: ADME, organism-based; conditions: in vivo, pooled result: one value given for 4 cell lines, strains, targets or settings
How it was run: (§1)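 Male Sprague–Dawley rats (285–421 g) under isoflurane received [11C] tracer (63.0–87.3 MBq) iv via tail vein, followed by 60 min dynamic PET with CT for attenuation correction. Blockers were given iv 1 or 20 min before tracer, at 0.5 mg/kg (10% ethanol/5% Tween-80/saline) or 0.2 mg/kg (10% DMSO/5% Tween-20/PBS). Regional accumulation was taken over 2–30 min and compared with baseline scans.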

[3] = Drug uptake in Sprague-Dawley rat brain cerebellum mGlr2 rich region assessed as decrease in drug accumulation pretreated with 4-(8-bromo-2-oxo-2,3-dihydro-1H-benzo[b][1,4]diazepin-4-yl)picolinonitrile at 0.2 mg/kg, iv for 20 min before administration of tracer injection by CT scan; type: ADME, organism-based; conditions: in vivo; how it was run: as §1
[4] = Drug uptake in Sprague-Dawley rat brain striatum mGlr2 rich region assessed as decrease in drug accumulation pretreated with 4-(8-bromo-2-oxo-2,3-dihydro-1H-benzo[b][1,4]diazepin-4-yl)picolinonitrile at 0.2 mg/kg, iv for 1 min before administration of tracer injection by CT scan; type: ADME, organism-based; conditions: in vivo; how it was run: as §1
[5] = Drug uptake in Sprague-Dawley rat brain cerebellum mGlr2 rich region by CT scan; type: ADME, tissue-based; conditions: in vivo; how it was run: as §1
[6] = Drug uptake in Sprague-Dawley rat brain thalamus mGlr2 rich region assessed as decrease in drug accumulation pretreated with 4-(8-bromo-2-oxo-2,3-dihydro-1H-benzo[b][1,4]diazepin-4-yl)picolinonitrile at 0.2 mg/kg, iv for 1 min before administration of tracer injection by CT scan; type: ADME, organism-based; conditions: in vivo; how it was run: as §1
[7] = Drug uptake in Sprague-Dawley rat brain cerebellum mGlr2 rich region assessed as decrease in drug accumulation pretreated with 4-(8-bromo-2-oxo-2,3-dihydro-1H-benzo[b][1,4]diazepin-4-yl)picolinonitrile at 0.2 mg/kg, iv for 1 min before administration of tracer injection by CT scan; type: ADME, organism-based; conditions: in vivo; how it was run: as §1
[8] = Drug metabolism in Cynomolgus monkey plasma assessed as retention time of metabolite by measuring pretreated with 4-(4-fluorophenyl)-5-((1-methyl-1H-pyrazol-3-yl)methoxy)picolinamide at 1 mg/kg, iv for 20 min before administration of tracer injection by CT scan; type: ADME, organism-based, Macaca fascicularis; conditions: in vivo
How it was run: (§2)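 Cynomolgus monkey (female, 5.0 kg) given tracer as a 3 min iv infusion, with blocker 1.0 mg/kg iv 20 min before. Plasma samples from 5–120 min were analysed by automated column-switching radioHPLC (capture column, then C18 with acetonitrile:0.1 M ammonium formate 45:55, 0.1% TFA). Eluate was collected in 1 min fractions and gamma-counted to give percent parent.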

[9] = Drug uptake in Sprague-Dawley rat brain hippocampus mGlr2 rich region by CT scan; type: ADME, tissue-based; conditions: in vivo; how it was run: as §1
[10] = Drug uptake in Sprague-Dawley rat brain hypothalamus mGlr2 rich region assessed as decrease in drug accumulation pretreated with 4-(8-bromo-2-oxo-2,3-dihydro-1H-benzo[b][1,4]diazepin-4-yl)picolinonitrile at 0.2 mg/kg, iv for 1 min before administration of tracer injection by CT scan; type: ADME, organism-based; conditions: in vivo; how it was run: as §1
[11] = Drug uptake in Sprague-Dawley rat brain […] rich region assessed as decrease in drug accumulation pretreated with 4-(8-bromo-2-oxo-2,3-dihydro-1H-benzo[b][1,4]diazepin-4-yl)picolinonitrile at 0.2 mg/kg, iv for 1 min before administration of tracer injection by CT scan; type: ADME, organism-based; conditions: in vivo; how it was run: as §1
[12] = Drug uptake in Sprague-Dawley rat brain striatum mGlr2 rich region assessed as decrease in drug accumulation pretreated with 4-(8-bromo-2-oxo-2,3-dihydro-1H-benzo[b][1,4]diazepin-4-yl)picolinonitrile at 0.2 mg/kg, iv for 20 min before administration of tracer injection by CT scan; type: ADME, organism-based; conditions: in vivo; how it was run: as §1
[13] = Drug uptake in Sprague-Dawley rat brain cortex mGlr2 rich region assessed as decrease in drug accumulation pretreated with 4-(4-fluorophenyl)-5-((1-methyl-1H-pyrazol-3-yl)methoxy)picolinamide at 0.5 mg/kg, iv for 1 min before administration of tracer injection by CT scan; type: ADME, organism-based; conditions: in vivo; how it was run: as §1
[14] = Drug metabolism in Cynomolgus monkey plasma assessed as parent compound remaining pretreated with 4-(4-fluorophenyl)-5-((1-methyl-1H-pyrazol-3-yl)methoxy)picolinamide at 1 mg/kg, iv for 20 mins before administration of tracer injection measured after 120 mins by CT scan; type: ADME, organism-based, Macaca fascicularis; conditions: read-out: Stability; how it was run: as §2
[15] = Permeability of the compound across blood brain barrier in Sprague-Dawley rat after 4 mins by CT scan; type: ADME, tissue-based
How it was run: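 Male Sprague–Dawley rats (285–421 g) under isoflurane (1.0–1.5%) in oxygen. [11C]tracer (63.0–87.3 MBq) given iv via tail-vein catheter. Dynamic PET ran 60 min from injection, followed by CT for anatomy and attenuation correction. Data were reconstructed by MLEM into 24 frames. Regional brain uptake was expressed as SUV time-activity curves.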

[16] = Drug uptake in Sprague-Dawley rat brain cortex mGlr2 rich region by CT scan; type: ADME, tissue-based; conditions: in vivo; how it was run: as §1
[17] = Drug uptake in Sprague-Dawley rat brain thalamus mGlr2 rich region assessed as decrease in drug accumulation pretreated with 4-(8-bromo-2-oxo-2,3-dihydro-1H-benzo[b][1,4]diazepin-4-yl)picolinonitrile at 0.2 mg/kg, iv for 20 min before administration of tracer injection by CT scan; type: ADME, organism-based; conditions: in vivo, pooled result: one value given for 4 cell lines, strains, targets or settings; how it was run: as §1
[18] = Drug uptake in Sprague-Dawley rat brain thalamus mGlr2 rich region by CT scan; type: ADME, tissue-based; conditions: in vivo; how it was run: as §1
[19] = Drug uptake in Sprague-Dawley rat brain thalamus mGlr2 rich region assessed as decrease in drug accumulation pretreated with 4-(4-fluorophenyl)-5-((1-methyl-1H-pyrazol-3-yl)methoxy)picolinamide at 0.5 mg/kg, iv for 1 min before administration of tracer injection by CT scan; type: ADME, organism-based; conditions: in vivo; how it was run: as §1
[20] = Drug uptake in Sprague-Dawley rat brain hippocampus mGlr2 rich region assessed as decrease in drug accumulation pretreated with 4-(8-bromo-2-oxo-2,3-dihydro-1H-benzo[b][1,4]diazepin-4-yl)picolinonitrile at 0.2 mg/kg, iv for 1 min before administration of tracer injection by CT scan; type: ADME, organism-based; conditions: in vivo; how it was run: as §1
[21] = Drug uptake in Sprague-Dawley rat brain striatum mGlr2 rich region by CT scan; type: ADME, tissue-based; conditions: in vivo; how it was run: as §1
[22] = Drug metabolism in Cynomolgus monkey plasma assessed as parent compound remaining pretreated with 4-(4-fluorophenyl)-5-((1-methyl-1H-pyrazol-3-yl)methoxy)picolinamide at 1 mg/kg, iv for 20 mins before administration of tracer injection measured after 30 mins by CT scan; type: ADME, organism-based, Macaca fascicularis; conditions: read-out: Stability; how it was run: as §2
[23] = Drug uptake in Sprague-Dawley rat brain hypothalamus mGlr2 rich region by CT scan; type: ADME, tissue-based; conditions: in vivo; how it was run: as §1
[24] = Stability of the compound in rat liver microsome measured at 60 min; type: ADME; conditions: liver microsomes, read-out: Stability
How it was run: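 Compound (1.5 μL of 1 mM DMSO stock) in PBS was preincubated at 37 °C, then Sprague–Dawley rat liver microsomes and NADPH (10 mM stock) were added. After 60 min at 37 °C, reactions were quenched with cold acetonitrile and analysed by HPLC against an internal standard. Stability = 60 min/0 min peak area × 100%; at least three repeats.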

[25] = Stability of the compound in rat plasma measured at 60 min; type: ADME, cell-free; conditions: read-out: Stability
How it was run: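 Compound (2.5 μL of 1 mM DMSO stock) was incubated in 100 μL rat serum at 37 °C for 60 min, then quenched with ice-cold acetonitrile and centrifuged. Supernatant was analysed by HPLC against an internal standard. Stability = peak area at 60 min / peak area at 0 min × 100%; at least three repeats.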

[26] = Lipophilicity, LogD at pH 7.4 of the compound by shake flask method; type: physicochemical; conditions: buffer
How it was run: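 Shake-flask method: 0.1 mg compound in n-octanol/PBS pH 7.4 (1.0 mL each), vortexed 1 min and shaken at 37 °C overnight. Each phase was quantified by HPLC peak area at 254 nm, and LogD = log(octanol/PBS). Run at least three times.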

[27] = target: T1, Metabotropic glutamate receptor 2 (Homo sapiens, UniProt Q14416); assay: Negative allosteric modulation activity at human recombinant mGlur2 at 30 nM by cAMP Glosensor assay; type: functional; conditions: filed as negative allosteric modulator
How it was run: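 Flp-In T-REx-293 cells with tetracycline-inducible mGluR2 (induced with 1 μg/mL tetracycline) were transfected with pGloSensor-21F and plated at 15,000 cells/well in BME with 1% dialyzed FBS. Split-luciferase cAMP read-out was taken with 0.1 μM isoproterenol and increasing L-glutamate. Glutamate curves were fitted to an allosteric operational model; three independent assays in triplicate.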
Target sequence in this assay (Q14416 19-872 limits assumed): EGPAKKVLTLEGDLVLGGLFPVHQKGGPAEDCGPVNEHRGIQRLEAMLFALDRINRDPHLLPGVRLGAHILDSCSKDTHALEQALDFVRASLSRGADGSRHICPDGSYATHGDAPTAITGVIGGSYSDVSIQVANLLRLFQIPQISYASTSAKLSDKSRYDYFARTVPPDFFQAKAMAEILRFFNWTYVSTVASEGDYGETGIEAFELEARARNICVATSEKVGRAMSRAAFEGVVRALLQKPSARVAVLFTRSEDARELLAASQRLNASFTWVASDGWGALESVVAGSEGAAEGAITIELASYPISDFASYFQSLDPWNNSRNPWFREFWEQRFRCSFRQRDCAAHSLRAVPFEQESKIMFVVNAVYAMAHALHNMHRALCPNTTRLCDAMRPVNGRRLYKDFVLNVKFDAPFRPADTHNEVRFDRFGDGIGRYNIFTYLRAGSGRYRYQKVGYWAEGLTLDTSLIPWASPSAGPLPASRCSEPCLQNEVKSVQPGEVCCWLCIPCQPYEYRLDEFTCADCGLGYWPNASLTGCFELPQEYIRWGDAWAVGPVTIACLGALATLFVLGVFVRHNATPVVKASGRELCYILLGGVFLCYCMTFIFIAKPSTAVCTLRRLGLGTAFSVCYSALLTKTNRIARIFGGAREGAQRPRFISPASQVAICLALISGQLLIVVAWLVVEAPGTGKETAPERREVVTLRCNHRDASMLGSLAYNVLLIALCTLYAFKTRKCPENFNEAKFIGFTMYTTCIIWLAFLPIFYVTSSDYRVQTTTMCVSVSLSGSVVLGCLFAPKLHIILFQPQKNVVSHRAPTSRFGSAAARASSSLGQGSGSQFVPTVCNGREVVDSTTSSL

[28] = target: T1, Metabotropic glutamate receptor 2; assay: Binding affinity to human recombinant mGlur2 assessed as inhibition constant by cAMP Glosensor assay
Target sequence in this assay (Q14416 whole entry): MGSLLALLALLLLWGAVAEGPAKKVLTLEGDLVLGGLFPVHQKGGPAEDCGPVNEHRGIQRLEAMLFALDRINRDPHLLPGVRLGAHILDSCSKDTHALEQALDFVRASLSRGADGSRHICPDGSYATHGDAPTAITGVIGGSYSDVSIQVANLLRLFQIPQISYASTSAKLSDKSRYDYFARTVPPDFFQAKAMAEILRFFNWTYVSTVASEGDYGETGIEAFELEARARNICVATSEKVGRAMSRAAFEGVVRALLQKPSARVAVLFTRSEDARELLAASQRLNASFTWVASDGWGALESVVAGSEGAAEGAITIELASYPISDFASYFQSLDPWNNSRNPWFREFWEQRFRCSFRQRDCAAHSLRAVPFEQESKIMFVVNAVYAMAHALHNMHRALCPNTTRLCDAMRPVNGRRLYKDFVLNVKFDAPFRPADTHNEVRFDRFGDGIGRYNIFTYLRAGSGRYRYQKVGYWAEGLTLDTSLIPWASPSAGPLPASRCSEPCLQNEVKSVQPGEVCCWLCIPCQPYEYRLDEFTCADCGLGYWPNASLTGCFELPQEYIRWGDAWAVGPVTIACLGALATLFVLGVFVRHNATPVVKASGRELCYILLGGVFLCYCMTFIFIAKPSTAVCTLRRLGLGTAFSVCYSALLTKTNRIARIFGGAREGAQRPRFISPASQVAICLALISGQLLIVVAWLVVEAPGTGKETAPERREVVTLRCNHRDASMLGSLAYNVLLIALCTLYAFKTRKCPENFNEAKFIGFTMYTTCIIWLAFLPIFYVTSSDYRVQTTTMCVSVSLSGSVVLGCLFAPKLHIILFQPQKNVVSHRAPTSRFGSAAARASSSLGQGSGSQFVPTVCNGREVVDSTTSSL

SUVmax [1]: 1.7
Compound: [11CH3]Oc1cc(CN2CCc3c(-c4ccc(F)cc4F)cc(C(N)=O)nc3C2)ccn1

Compound: CC1(C)CCc2c(-c3ccc(O[11CH3])cc3F)cc(C(N)=O)nc2O1
Drug uptake [2]: 22.4% | Drug uptake [3]: 15.2% | Drug uptake [4]: 41.7% | Drug uptake [5]: Active | Drug uptake [6]: 41.7% | Drug uptake [7]: 39.6% | Retention_time [8]: 2 min | Drug uptake [9]: Active | Drug uptake [10]: 42.6% | Drug uptake [11]: 39.6% | Drug uptake [12]: 11.1% | Drug uptake [13]: 38.5% | remaining at 20 min [14]: 24.8% | SUV [15]: 7.5 | Drug uptake [16]: Active | Drug uptake [17]: 12.7% | Drug uptake [18]: Active | Drug uptake [19]: 17.1% | Drug uptake [20]: 41.7% | Drug uptake [21]: Active | remaining at 20 min [22]: 53% | Drug uptake [23]: Active

remaining at 1 h [24]: 47.8% | remaining at 1 h [25]: 94.5% | logD [26]: 2.94
Compound: COc1ccc(-c2cc(C(N)=O)nc3c2CCC(C)(C)O3)c(F)c1

SUVmax [1]: 1.2
Compound: Cn1ccc(COc2cnc(C(N)=O)cc2-c2ccc(O[11CH3])cc2F)n1

Activity [27]: Active | remaining at 1 h [24]: 94.5% | remaining at 1 h [25]: 95.3% | logD [26]: 2.81 | Ki [28]: 59 nM
Compound: CC1(C)CCc2c(-c3ccc(F)cc3F)cc(C(N)=O)nc2O1
